Source: ChEMBL document CHEMBL1153346, “Structure-activity study of pentamidine analogues as antiprotozoal agents” (J Med Chem, 2009)
pIC50: −log10 of the molar value. Calls of active or inactive are those of the source. The calls are words filed in the database; no cut-off is given here.

Legend:
[1] = Selectivity index, ratio of IC50 for rat L6 cells to IC50 for Trypanosoma brucei rhodesiense STIB900 trypomastigotes; type: toxicity, cell-based; conditions: read-out: Ratio IC50
Outline: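 Ratio of L6 IC50 to STIB900 IC50. L6 cells: 4000/well in RPMI 1640 with 10% FBS, 70 h at 37 °C. Bloodstream forms: 2000/well in supplemented MEM with 15% horse serum, 70 h at 37 °C. Both read by Alamar blue fluorescence; IC50s from sigmoidal curves, two independent runs in duplicate.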

[2] = Selectivity index, ratio of IC50 for rat L6 cells to IC50 for chloroquine-resistant Plasmodium falciparum K1; type: toxicity, cell-based; conditions: read-out: Ratio IC50
Outline: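 Ratio of L6 IC50 to K1 IC50. L6 cells: Alamar blue assay after 70 h, 37 °C. K1: [3H]-hypoxanthine incorporation in infected red cells over 48 + 24 h at 37 °C under low O2. IC50s from sigmoidal curves, two independent runs in duplicate.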

[3] = system: Trypanosoma brucei rhodesiense; assay: Antiprotozoal activity against Trypanosoma brucei rhodesiense STIB900 trypomastigotes after 70 hrs by alamar blue assay; type: functional, organism-based
Outline: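 Bloodstream forms, 2000 per well, in MEM with Earle's salts plus 0.2 mM 2-mercaptoethanol, 1 mM pyruvate, 0.5 mM hypoxanthine and 15% heat-inactivated horse serum. Exposed to serial dilutions (DMSO ≤1%) for 70 h at 37 °C in 5% CO₂. Resazurin then added for a further 2-6 h. IC50 from sigmoidal curves; two independent runs in duplicate.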

[4] = system: Plasmodium falciparum; assay: Antiprotozoal activity after 48 hrs against chloroquine-resistant Plasmodium falciparum K1 infected erythrocytes by [3H]hypoxanthine uptake; type: functional, organism-based
Outline: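 Erythrocytic stages in infected human red cells (hematocrit 1.25%, parasitemia 0.3%) in supplemented RPMI 1640 with Albumax II. Serial dilutions incubated at 37 °C in 93% N2/4% CO2/3% O2. [3H]-hypoxanthine (0.5 µCi/well) added at 48 h, then 24 h more. Incorporation counted by scintillation. IC50 from sigmoidal curves; two independent runs in duplicate.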

[5] = system: L6; assay: Cytotoxicity against rat L6 cells after 70 hrs by alamar blue assay; type: cell-based; conditions: L6, 70 h
Outline: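 L6 rat myoblasts, 4000 per well, in RPMI 1640 with 2 mM L-glutamine, HEPES, NaHCO₃ and 10% FBS. Exposed to serial dilutions (DMSO ≤1%) for 70 h at 37 °C in humidified 5% CO₂. Resazurin then added for 2-3 h; fluorescence read at ex 536/em 588 nm. IC50 from sigmoidal curves; two independent runs in duplicate.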

[6] = system: Trypanosoma brucei rhodesiense; assay: Antitrypanosomal activity against Trypanosoma brucei rhodesiense STIB900 trypomastigotes infected in NMRI mouse assessed as mouse survival at 20 mg/kg, ip administered from day 3 to day 6 postinfection; type: functional; conditions: route intraperitoneal
Outline: (§1)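 STIB900 acute mouse model. Dosing was intraperitoneal, daily for four days, in DMSO diluted with water to 10% final DMSO. An infected untreated control group was kept. Tail blood was checked for parasitemia to day 60, and deaths were recorded to give mean survival days. Mice surviving and aparasitemic at day 60 counted as cured.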

[7] = system: Leishmania donovani; assay: Antiprotozoal activity against Leishmania donovani MHOM/SD/62/1S-CL2D axenic amastigotes after 72 hrs; type: functional, organism-based
Outline: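 L. donovani axenic amastigotes, adapted from promastigotes and grown in amastigote medium at 37 °C. 6 × 10⁴ parasites per well with 2-fold compound dilutions (DMSO ≤1%), incubated 72 h at 37 °C in humidified 5% CO₂. Growth read by tetrazolium (CellTiter) absorbance at 490 nm. IC50 from a four-parameter dose-response fit. Average of duplicate determinations.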

[8] = Selectivity index, ratio of IC50 for rat L6 cells to IC50 for Leishmania donovani MHOM/SD/62/1S-CL2D axenic amastigotes; type: toxicity, cell-based; conditions: read-out: Ratio IC50
Outline: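 Amastigotes: 6 × 10⁴ parasites/well with 2-fold dilutions, 72 h at 37 °C in 5% CO2. Growth read by tetrazolium CellTiter absorbance at 490 nm; IC50 from a four-parameter dose-response fit.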

[9] = system: Trypanosoma brucei rhodesiense; assay: Antitrypanosomal activity against Trypanosoma brucei rhodesiense STIB900 trypomastigotes infected in NMRI mouse assessed as mouse survival at 10 mg/kg, ip administered from day 3 to day 6 postinfection; type: functional; conditions: route intraperitoneal; outline: as §1
[10] = system: Trypanosoma brucei rhodesiense; assay: Antitrypanosomal activity against Trypanosoma brucei rhodesiense STIB900 trypomastigotes infected in NMRI mouse assessed as survival and aparasitemic condition at 20 mg/kg, ip administered from day 3 to day 6 postinfection measured after 60 days postinfection; type: functional, organism-based; set-up: dose 20 mg/kg
Outline: (§2)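 STIB900 acute mouse model with 4 mice per group. Compound in DMSO diluted with water to a final 10% DMSO, given intraperitoneally once daily for four days. An infected, untreated control group was included. Tail blood checked for parasitemia until day 60. Mice alive and aparasitemic at day 60 counted as cured; deaths recorded for mean survival time.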

[11] = system: Trypanosoma brucei rhodesiense; assay: Antitrypanosomal activity against Trypanosoma brucei rhodesiense STIB900 trypomastigotes infected in NMRI mouse assessed as survival and aparasitemic condition at 5 mg/kg, ip administered from day 3 to day 6 postinfection measured after 60 days postinfection; type: functional, organism-based; set-up: dose 5 mg/kg; outline: as §2
[12] = system: Trypanosoma brucei rhodesiense; assay: Antitrypanosomal activity against Trypanosoma brucei rhodesiense STIB900 trypomastigotes infected in NMRI mouse assessed as mouse survival at 5 mg/kg, ip administered from day 3 to day 6 postinfection; type: functional; conditions: route intraperitoneal; outline: as §1

Row | Structure (SMILES) | selectivity ratio [1] | selectivity ratio [2] | pIC50 [3] | pIC50 [4] | pIC50 [5] | Survival [6] | pIC50 [7] | selectivity ratio [8] | Survival [9] | Activity [10] | Activity [11] | Survival [12]
1 | Cl.Cl.N=C(N)c1ccc(OCCCOc2ccc(C(=N)N)cc2N)c(N)c1 | 440 | 2540 | 6.81 | 7.57 | 4.16 | >40 days | – | – | – | – | – | –
2 | Cl.Cl.N=C(N)c1ccc(OCCCCCOc2ccc(C(=N)N)c(F)c2)cc1F | 531 | 460 | 7.89 | 7.82 | 5.16 | – | 5.73 | 4 | >33 days | – | – | –
3 | Cl.Cl.N=C(N)c1ccc(OCCCCCOc2ccc(C(=N)N)cc2C(N)=O)c(C(N)=O)c1 | > 3730 | > 4420 | 7.35 | 7.42 | < 3.77 | 26.5 days | < 4.30 | – | – | inactive | – | –
4 | Cl.Cl.c1cc(C2=NCCN2)ccc1NCCCCCNc1ccc(C2=NCCN2)cc1 | 34500 | 34500 | 9.00 | 9.00 | 4.46 | – | 6.60 | 136 | – | – | Active | >60 days
5 | Cl.Cl.Cl.Cl.N=C(N)c1ccc(OCCCCCOc2ccc(C(=N)N)cc2Cl)c(Cl)c1 | 255 | 431 | 7.36 | 7.59 | 4.95 | >29.5 days | 5.84 | 8 | – | inactive | – | –
6 | COc1cc(C(=N)N)ccc1OCCCOc1ccc(C(=N)N)cc1OC.Cl.Cl | 4960 | 1840 | 7.64 | 7.21 | 3.94 | >60 days | 5.16 | 17 | – | Active | – | >52.8 days
7 | Cl.Cl.N=C(N)c1ccc(OCCCOc2ccc(C(=N)N)cc2Br)c(Br)c1 | 337 | 400 | 7.72 | 7.80 | 5.19 | – | 5.93 | 5 | – | – | inactive | 13 days
8 | Cl.Cl.N=C(N)c1cccc(OCCCCCCOc2cccc(C(=N)N)c2)c1 | 228 | 1320 | 7.12 | 7.89 | 4.77 | >36 days | 5.62 | 7 | – | – | – | –
9 | Cl.N=C(N)c1ccc(NCCCCCNc2ccc(C(=N)N)cc2)cc1 | > 950 | 158 | > 9.00 | 8.22 | 6.02 | – | 6.30 | 2 | – | – | – | >29.3 days
10 | Cl.Cl.N=C(N)c1ccc(OCCCOc2ccc(C3=NCCN3)cc2)cc1 | 3980 | 3980 | 7.74 | 7.74 | 4.15 | – | 5.53 | 24 | >26.8 days | – | – | –
11 | Cl.Cl.N=C(N)c1ccc(OCCCOc2ccc(C(=N)N)cc2)cc1 | 1260 | 1470 | 8.15 | 8.22 | 5.06 | 34 days | 5.82 | 6 | – | inactive | – | –
12 | Cl.Cl.N=C(Nc1ccc(OCCCCCOc2ccc(NC(=N)c3ccccc3)cc2)cc1)c1ccccc1 | 21 | 15 | 6.83 | 6.70 | 5.51 | 7 days | < 4.00 | < 1 | – | inactive | – | –
13 | Cl.Cl.N=C(N)c1cccc(OCCCOc2cccc(C(=N)N)c2)c1 | 312 | 953 | 7.28 | 7.77 | 4.79 | >32.8 days | 5.22 | 3 | >40 days | – | – | –
14 | CC(C)NC(=N)c1ccc(NCCCCCNc2ccc(C(=N)NC(C)C)cc2)cc1.Cl | 2500 | 62500 | 7.30 | 8.70 | 3.90 | – | 5.24 | 22 | – | – | inactive | 18 days
15 | Cl.Cl.N=C(N)c1ccc(OCCCCOc2ccc(C(=N)N)cc2)cc1 | 470 | 224 | 8.00 | 7.68 | 5.33 | 24.8 days | – | – | – | inactive | – | –
16 | Cl.c1cc(C2=NCCN2)ccc1OCCCCCOc1ccc(C2=NCCN2)cc1 | > 3360 | > 59300 | 7.28 | 8.52 | < 3.75 | >39 days | 5.56 | > 64 | – | inactive | – | –
17 | CC(C)NC(=N)c1ccc(OCCCCCOc2ccc(C(=N)NC(C)C)cc2)cc1.Cl.Cl | 5560 | 50000 | 7.57 | 8.52 | 3.82 | – | 4.75 | 8 | – | – | – | >41.3 days
18 | Cl.Cl.N=C(N)c1cccc(OCCCCCOc2cccc(C(=N)N)c2)c1 | 283 | 968 | 7.19 | 7.72 | 4.74 | 18.5 days | 5.50 | 6 | – | inactive | – | –
19 | CC(C)NC(=N)c1ccc(OCCCOc2ccc(C(=N)NC(C)C)cc2)cc1.Cl.Cl | > 2060 | > 7680 | 7.03 | 7.60 | < 3.72 | – | 5.15 | > 27 | >38.5 days | – | – | –
20 | CNC(=N)c1ccc(OCCCCCOc2ccc(C(=N)NC)cc2)cc1.Cl.Cl | 6330 | 38000 | 7.62 | 8.40 | 3.82 | >60 days | 5.33 | 32 | – | Active | – | >41 days
21 | COc1cc(C2=NCCN2)ccc1OCCCOc1ccc(C2=NCCN2)cc1OC.Cl.Cl | 1170 | 1910 | 7.05 | 7.26 | 3.98 | >60 days | 4.46 | 3 | >32.8 days | – | – | –
22 | Cl.N=C(N)c1ccc(OCCCCCOc2ccc(C(=N)N)cc2)cc1 [PENTAMIDINE HYDROCHLORIDE] | – | – | 8.15 | 7.85 | – | >44.3 days | – | – | >43.5 days | – | – | –
23 | Cl.Cl.N=C(N)c1ccc(OCCCCCCOc2ccc(C(=N)N)cc2)cc1 | 292 | 700 | 7.44 | 7.82 | 4.98 | >51.8 days | 5.71 | 5 | – | – | – | >44.3 days
